UPR XBP1 act – activators of adaptive XBP1 UPR arm, primary screen, cell-based, CHO-XBP1 luciferase reporter, luminescence, uHTS; IRE1-XBP1 UPR activation; percent of tunicamycin response, DMSO as zero; activation, % at 20 µM; 0.33% of 330,000 active; AID 463104, 2010;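 active = versus positive control, 20 µM dose yields 30% or more activation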
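Assay system: IRE1-XBP1 luciferase reporter CHO line. Input: 1000 cells/well. Buffer or medium: F12 with 10% serum. Doses: 20 µM, 1% DMSO. Times: overnight seeding at 37 °C, 6 h compound treatment at 37 °C. Technique: Steady-Glo luciferase glow luminescence, 10 min after reagent addition.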
Mdm2-MdmX inh – inhibitors of human Mdm2-MdmX association, primary screen, cell-based, luminescence, split luciferase, SaOS-2, uHTS; 3% of 330,000 active; AID 485346, 2010; SaOS-2 split-luciferase Mdm2/MdmX complementation; Protein Mdm4 (Homo sapiens) + E3 ubiquitin-protein ligase Mdm2 (Homo sapiens), …; inhibition, % at 8 µM;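 active = inhibition of at least 50% at 8 µM in the primary screen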
Apaf1 inhib – inhibitors of human Apaf-1 apoptosome, primary screen, biochemical, DEVD-Rh110 fluorescence, uHTS; Apoptotic protease-activating factor 1 (Homo sapiens), O14727; 0.71% of 330,000 active; reconstituted apoptosome caspase-3 activity; inhibition, % at 20 µM; active = inhibition of at least 40% at 20 µM
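Material: reconstituted apoptosome with Apaf-1, cytochrome c, caspase-9, procaspase-3, dATP / Buffer or medium: pH 7.5 Hepes buffer with CHAPS, BSA, DTT / Also added: cytochrome c with DEVD-Rh110 / Schedule: compound with Apaf-1, dATP, procaspase-3 30 min, then 50 min reaction, room temperature / Technique: rhodamine 110 fluorescence at Ex 480/Em 540 nm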
UPR CHOP act – activators of apoptotic CHOP UPR arm, primary screen, cell-based, CHO-CHOP luciferase reporter, luminescence, uHTS | UPR activation; percent of tunicamycin response over DMSO baseline | 0.34% of 330,000 active | AID 449763, 2010 | activation, % at 10 µM;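 active = at 10 µM dose, activation of 40% or more, normalized to positive control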
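Assay system: CHO-CHOP cells, stable luciferase reporter of PERK-eIF2a-CHOP signalling / Buffer or medium: F12 plus 10% serum / Compound dosing: one dose, 10 µM in 0.5% DMSO / Times: 6 h compound treatment, 37 °C / Technique: luciferase luminescence / Read-out: % reporter activation, DMSO baseline versus tunicamycin full activation / Benchmarks: tunicamycin and DMSO controls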
UBC13 inh – UBC13 polyubiquitin chain formation inhibitors, primary screen, biochemical, TR-FRET, uHTS | inhibition, % at 20 µM | AID 485273, 2010 | Ubiquitin-conjugating enzyme E2 N (Homo sapiens), P61088 | 0.47% of 330,000 active; in the data active = inhibition above about 45%, passing the limit was not always enough
Target sequence (P61088 whole entry, looked up): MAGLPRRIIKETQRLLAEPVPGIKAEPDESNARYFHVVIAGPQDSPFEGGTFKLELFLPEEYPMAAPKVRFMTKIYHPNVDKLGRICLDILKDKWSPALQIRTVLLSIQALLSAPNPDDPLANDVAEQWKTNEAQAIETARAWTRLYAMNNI
Mdm2 MdmX conf – Mdm2-MdmX complex disruptors, retested hits, confirmation, luminescence, single concentration; inhibition, % at 8 µM; Mdm2-MdmX binding, luminescent assay; shares compounds with Mdm2-MdmX inh; 55% of 10,000 active; in the data active = inhibition above about 40%
Full FLuc ctr – full-length luciferase signal inhibition, confirmation, counter-screen for Mdm2/MdmX interaction inhibitor project, cell-based, single concentration, SaOS-2; shares compounds with Mdm2-MdmX inh; SaOS-2 full-length luciferase counterscreen, luminescence; inhibition, % at 8 µM; 77% of 6,200 active; AID 504607, 2011;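 active = mean inhibition at 8 µM reaching about 37%, which flags the compound as non-specific, limit read from the data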;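 note: p53-null SaOS-2 cells with luciferase driven by a doxycycline-inducible promoter; compound on cells about two nights before reading with doxycycline added after day one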
Large screens that a line does not name were inactive (follow-up assays come after a bar, where shown). Sampled rows, rich in hits. Any-hit rate of the full collection: about 4.1%.

FC(F)Sc1ccc(NC(=S)NCc2ccccc2)cc1	none
COc1cccc2c1-c1c(C(=O)O)cccc1C2=O	none
COc1ccc(OC)c(S(=O)(=O)Nc2cccc3ccccc23)c1	none
O=C(N/N=C/c1cc(Br)ccc1O)c1ccccc1Cl	Mdm2-MdmX inh 65.9 | Mdm2 MdmX conf 68.8 | Full FLuc ctr inactive
Cc1ccc(S(=O)(=O)N(C)C[C@@H]2Oc3ccc(NC(=O)CCC(F)(F)F)cc3CC(=O)N([C@@H](C)CO)C[C@@H]2C)cc1	Mdm2-MdmX inh 58.8 | Mdm2 MdmX conf 56.6 | Full FLuc ctr 63.4
C=C(C)COc1ccc(-c2[nH]ncc2-c2ccc(OC)c(OC)c2)c(O)c1	Mdm2-MdmX inh 66 | Mdm2 MdmX conf 60 | Full FLuc ctr 56
CCOc1c(Br)cc(CNc2ccc3c(c2)OCCO3)cc1OC	Mdm2-MdmX inh 71.1 | Mdm2 MdmX conf 58.1 | Full FLuc ctr 57.4
Cc1ccc(-c2n[nH]c(=S)n2/N=C/c2c(C)nn(-c3ccccc3)c2C)cc1	none
CC(C)CCNC(=O)NC(=O)CSc1ncccn1	none
CCOC(=O)CCc1nc2ccccc2[nH]1	none
COc1ccc(-c2nsc3c(N4CCN(S(=O)(=O)c5ccccc5F)CC4)ncnc23)cc1	none
CC(C)(C)c1nnc(N/N=C/c2ccccc2)n(N)c1=O	none
COc1ccc(N(CC(=O)Nc2ccccc2OC)S(=O)(=O)c2ccc(NC(C)=O)cc2)cc1	Mdm2-MdmX inh 53 | Mdm2 MdmX conf 63 | Full FLuc ctr 55
C/C(=N\NC(=O)c1c(Br)c(C)nn1C)c1ccc(NC(=O)C(C)Oc2ccc(Cl)cc2C)cc1 (stereo unspecified)	Mdm2-MdmX inh 62 | Mdm2 MdmX conf inactive
Cc1cc(C(=O)N/N=C/c2ccc(-c3cccc(Cl)c3Cl)o2)n[nH]1	none
Fc1cccc(CN2CCN(c3nc4nonc4nc3NC3CC3)CC2)c1	none
Cc1ccc(Cn2cc(CCC(=O)O)c3ccccc32)cc1	none
CCN(CC)CCCN(C(=O)c1cccs1)c1nc(-c2ccc(OC)cc2)cs1	none
COCCCNC(=O)C[C@H]1C[C@H](C(=O)N2CCCCC2)[C@@]2(CCc3ccccc3)c3[nH]c4cc(-c5ccco5)ccc4c3CCN2C1=O	none (no result: UBC13 inh)
Cc1ccc(C(=O)Nc2cccc(O)c2)cc1S(=O)(=O)N1CCCCCC1	none
Cc1cc(-c2ccc(S(=O)(=O)N(C)c3ccc(C)c(C)c3)s2)on1	Mdm2-MdmX inh 56.4 | Mdm2 MdmX conf 54.3 | Full FLuc ctr 46.6
COc1ccccc1NC(=O)Cn1nnc(-c2ccccc2NS(=O)(=O)c2ccccc2)n1	none
CC(OC(=O)c1ccc(F)c(S(=O)(=O)N2CCOCC2)c1)C(=O)NC1CCCC1 (stereo unspecified)	none
Cc1ccc(N2C(N)=C(C#N)C(c3cc(CN4CCOCC4)cs3)C3=C2CC(C)(C)CC3=O)cc1 (stereo unspecified)	none
CCN(CC1COc2ccccc2O1)S(=O)(=O)c1ccc(C)cc1 (stereo unspecified)	none
COc1ccc(CCNC(=O)CCCOc2cc(=O)n(C)c3ccccc23)cc1OC	none
COc1ccc(-c2nsc3c(N4CCCCC4)ncnc23)cc1	Mdm2-MdmX inh 66 | Mdm2 MdmX conf 70 | Full FLuc ctr 55
Cc1nc2c(-c3ccc(Cl)cc3)cnn2c(N)c1-c1ccc(F)cc1	Mdm2-MdmX inh 88 | Mdm2 MdmX conf 85 | Full FLuc ctr 105
Cc1cccc(OCC(=O)Nc2ccccc2N2CCN(C(=O)C(C)C)CC2)c1C	Mdm2-MdmX inh 100.3 | Mdm2 MdmX conf inactive
FC(F)Sc1ccc(NC(=S)NCC2CCCCC2)cc1	Mdm2-MdmX inh 65 | Mdm2 MdmX conf inactive
COc1ccc(NC(=O)Cn2nnc(-c3ccccc3NS(=O)(=O)c3ccc(OC)cc3)n2)cc1	Mdm2-MdmX inh 67 | Mdm2 MdmX conf 55 | Full FLuc ctr 83
COc1cccc(CSc2nc3ccncc3[nH]2)c1	none
O=C(CC1C[C@H](C(=O)N2CCOCC2)[C@@]2(CCC3CCCC3)c3[nH]c4ccccc4c3CCN2C1=O)NCCC1=CCCCC1 (stereo partly specified)	Mdm2-MdmX inh 60.4 | Mdm2 MdmX conf inactive
Cc1ccc(S(=O)(=O)Nc2ccc3c4c(cccc24)CC3)c(C)c1	Mdm2-MdmX inh 71 | Mdm2 MdmX conf 60 | Full FLuc ctr 53
Cc1cc(C)n(CC(=O)N/N=C/c2cc([N+](=O)[O-])ccc2O)n1	none
CN1CCN(C(=S)C(=O)Nc2ccc(Br)cc2)CC1	none
CCCCC(=O)Nc1ccc(C(=O)Nc2ccc(S(=O)(=O)Nc3ccc(C)cc3)cc2)cc1	Mdm2-MdmX inh 62.6 | Mdm2 MdmX conf inactive | Full FLuc ctr 40.6
O=C1C=C(c2ccc3ncccc3c2)C[C@@H](c2ccc(Cl)cc2)C1	Mdm2-MdmX inh 54 | Mdm2 MdmX conf 46 | Full FLuc ctr 83
CCOC(=O)N1CCN(S(=O)(=O)c2ccc(C(=O)Nc3sc4c(c3C(=O)OC)CCN(C)C4)cc2)CC1	Mdm2-MdmX inh 100.4 | Mdm2 MdmX conf inactive
Cc1cc(Nc2c(C)n(C)n(-c3ccccc3)c2=O)c2ccccc2n1	none
O=S(=O)(NCc1ccccc1)c1ccc(-c2cnc(C3CC3)o2)cc1	none
Cc1ccc(N2NC(C)(c3cccs3)NC2=S)cc1 (stereo unspecified)	none
CCCCCCOC(=O)C[N+](C)(C)CCOC1CC2CCC1(C)C2(C)C (stereo unspecified)	Mdm2-MdmX inh 67, Apaf1 inhib 52, UBC13 inh 54 | Mdm2 MdmX conf 74 | Full FLuc ctr inactive
O=C(Nc1cc(S(=O)(=O)N2CCOCC2)ccc1N1CCCC1)c1ccc(Cl)cc1	none
CCCC/C=C/C(NC(=O)c1ccc(-c2ccccc2)cc1)c1ccccc1 (stereo unspecified)	none
C[C@H]1CN([C@@H](C)CO)C(=O)c2cccc(NC(=O)Nc3ccc(C(F)(F)F)cc3)c2O[C@@H]1CN(C)Cc1ccc(Cl)c(Cl)c1	Mdm2-MdmX inh 72.3 | Mdm2 MdmX conf 49.3 | Full FLuc ctr 75.5
COc1ccc(CC(=O)N(Cc2ccccc2)c2ccc(C)cc2)cc1OC	none
COc1cc(/C=C(\C#N)c2ccccn2)ccc1OCC(=O)Nc1ccc(Br)cc1	Mdm2-MdmX inh 100.4 | Mdm2 MdmX conf 94.0 | Full FLuc ctr inactive
